Reference: ChEMBL document CHEMBL2413028, “1-Hydroxypyrazole as a bioisostere of the acetic acid moiety in a series of aldose reductase inhibitors” (Bioorg Med Chem, 2013)
pIC50: −log10 of the molar value.

How the values were obtained:
[1] = species: Rattus norvegicus; test: Selectivity index, ratio of IC50 for partially purified Fischer-344 rat kidney ALR1 to IC50 for partially purified Fischer-344 rat lens ALR2; details: Lens of camera-type eye
[2] = target: Aldo-keto reductase family 1 member A1 (Rattus norvegicus, UniProt P51635); test: Inhibition of partially purified Fischer-344 rat kidney ALR1 using D,L-glycuronate as substrate assessed as NADPH consumption by spectrophotometry
Method in brief: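 Kidneys from Fischer-344 rats of both sexes homogenized in 3 vol 10 mM sodium phosphate buffer; 10,000g supernatant taken through ammonium sulfate fractions at 40%, 50% and 75% saturation. Last pellet redissolved in 10 mM sodium phosphate pH 7.2 with 2.0 mM EDTA and 2.0 mM β-mercaptoethanol, DEAE-treated, stored at −80 °C. Substrate D-glycuronate at 37 °C. NADPH loss read at 340 nm. Five concentrations, triplicate; IC50 by least squares on linear part of log(dose)–response.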

[3] = target: Aldo-keto reductase family 1 member B1 (Rattus norvegicus, UniProt P07943); test: Inhibition of partially purified Fischer-344 rat lens ALR2 using D,L-glyceraldehyde as substrate assessed as NADPH consumption by spectrophotometry; parameters: species or system Lens of camera-type eye
Method in brief: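 Supernatant brought to 40% ammonium sulfate saturation and spun again; supernatant used directly or kept ≤24 h at −80 °C. Compounds dissolved in 0.2 M NaHCO3. Substrate D,L-glyceraldehyde at 30 °C; NADPH loss at 340 nm. Five concentrations, triplicate; IC50 by least-squares fit of linear log(dose)–response region.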

Sequence of Aldo-keto reductase family 1 member A1 (P51635 whole entry, looked up): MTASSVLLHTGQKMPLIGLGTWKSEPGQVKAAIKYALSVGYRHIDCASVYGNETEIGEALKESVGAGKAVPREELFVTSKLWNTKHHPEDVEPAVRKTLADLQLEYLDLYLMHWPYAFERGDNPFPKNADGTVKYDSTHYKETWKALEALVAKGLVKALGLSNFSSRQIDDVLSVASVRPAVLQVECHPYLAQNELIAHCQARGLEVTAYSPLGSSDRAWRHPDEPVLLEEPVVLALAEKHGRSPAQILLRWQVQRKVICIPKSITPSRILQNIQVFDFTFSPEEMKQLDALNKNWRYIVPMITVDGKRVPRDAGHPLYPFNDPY

Row | Compound | pIC50 [2] | pIC50 [3] | Ratio IC50 [1]
1 | COc1ccc(C(=O)c2cccn2CC(=O)O)cc1 | < 4.00 | 5.34 | > 21.9
2 | COc1ccc(C(=O)c2ccn(-c3cnn(O)c3)c2)cc1 | 4.97 | 6.15 | 11.2
3 | O=C(O)Cn1cccc1C(=O)c1ccccc1 | < 4.00 | 4.66 | > 4.54
4 | O=C(c1ccccc1)c1cccn1-c1cnn(O)c1 | < 4.00 | 4.87 | > 7.41
5 | O=C(c1ccc(-c2ccccc2)cc1)c1cccn1-c1cnn(O)c1 | < 4.00 | 5.01 | > 10.2
6 | O=C(O)Cn1ccc(C(=O)c2ccc(-c3ccccc3)cc2)c1 | 4.28 | 6.46 | 153

Continued, in another order:

Row | pIC50 [2] | pIC50 [3] | Compound | Ratio IC50 [1]
7 | < 4.00 | 5.80 | COc1ccc(C(=O)c2ccn(CC(=O)O)c2)cc1 | > 62.4
8 | 4.21 | 6.16 | O=C(c1ccc(-c2ccccc2)cc1)c1ccn(-c2cnn(O)c2)c1 | 88.9
9 | < 4.00 | 5.15 | O=C(O)Cn1cccc1C(=O)c1ccc(-c2ccccc2)cc1 | > 14.3
10 | 4.97 | 5.94 | O=C(c1ccccc1)c1ccn(-c2cnn(O)c2)c1 | 9.46
11 | < 4.00 | 4.82 | COc1ccc(C(=O)c2cccn2-c2cnn(O)c2)cc1 | > 6.67
12 | < 4.00 |  | O=C(O)Cn1ccc(C(=O)c2ccccc2)c1 | > 50.8
